Here are results for 12 molecules from ChEMBL document CHEMBL1141591, “Lipophilic modifications to dinucleoside polyphosphates and nucleotides that confer antagonist properties at the platelet P2Y12 receptor” (J Med Chem, 2008).

Activity calls are given as the source filed them. The calls are words filed in the database; no cut-off is given here.

Experiment [1] has as its target P2Y purinoceptor 1 (Homo sapiens, UniProt P47900). As to the kind of experiment: Agonist activity at human recombinant P2Y1 receptor expressed in human 1321 cells at 100 uM by calcium mobilization assay. It counts as functional, cell-based. The essentials:
(§1)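 1321N1 human astrocytoma cells expressing the recombinant receptor were loaded with Fluo-3 AM (2.5 µM final) for 60 min at 25 °C. Assay buffer: KCl 10, NaCl 118, CaCl2 2.5, MgCl2 1, HEPES 20, glucose 10 mM, pH 7.4. Cells were washed and then stimulated with compound. Intracellular calcium was read as the change in fluorescence (FLIPR). Values are EC50 in µM. SR means 5–20% of maximal response at the top concentration, usually 100 µM. NR means no response.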

Experiment [2] concerns the target T1, P2Y purinoceptor 2 (Homo sapiens, UniProt P41231). As to the kind of experiment: Agonist activity at P2Y2 receptor expressed in human 1321 cells at 100 uM by calcium mobilization assay. Format: functional, cell-based. Summed up: as §1
In general terms: Calcium assays in cells follow changes in intracellular calcium, usually with a dye or a luminescent sensor.

For experiment [3], the target named is P2Y purinoceptor 6 (Homo sapiens, UniProt Q15077). As to the kind of experiment: Agonist activity at P2Y6 receptor expressed in human 1321 cells at 100 uM by calcium mobilization assay. Format: functional, cell-based. Summed up: as §1
Experiment [4] deals with P2Y purinoceptor 4 (Homo sapiens) (UniProt P51582). As to the kind of experiment: Agonist activity at P2Y4 receptor expressed in human 1321 cells at 100 uM by calcium mobilization assay. Format: functional, cell-based.
For experiment [5], the target named is P2Y purinoceptor 12 (Homo sapiens) (UniProt Q9H244). As to the kind of experiment: Antagonist activity at P2Y12 receptor assessed as inhibition of ADP-induced human platelet aggregation by washed platelet assay at 100 uM. Format: functional. The essentials:
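Blood from healthy volunteers was anticoagulated with ACD and spun at 180g for 15 min to give PRP. Platelets were washed three times in HEPES-buffered saline, pH 7.4, with 0.2% BSA and 5 µM PGI2, then resuspended with 0.25 U/mL apyrase. The suspension held 1 mg/mL fibrinogen at 37 °C, stirred at 1000 rpm. Compound (usually 1 nM–100 µM) was added for 2 min, then ADP at EC90 (usually 1–10 µM). Optical aggregation was recorded for 8 min. IC50 came from a four-parameter logistic fit.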

Experiment [6] addresses T1, P2Y purinoceptor 2. As to the kind of experiment: Agonist activity at P2Y2 receptor expressed in human 1321 cells by calcium mobilization assay. It counts as functional, cell-based.

Chain of P2Y purinoceptor 1 (P47900 whole entry): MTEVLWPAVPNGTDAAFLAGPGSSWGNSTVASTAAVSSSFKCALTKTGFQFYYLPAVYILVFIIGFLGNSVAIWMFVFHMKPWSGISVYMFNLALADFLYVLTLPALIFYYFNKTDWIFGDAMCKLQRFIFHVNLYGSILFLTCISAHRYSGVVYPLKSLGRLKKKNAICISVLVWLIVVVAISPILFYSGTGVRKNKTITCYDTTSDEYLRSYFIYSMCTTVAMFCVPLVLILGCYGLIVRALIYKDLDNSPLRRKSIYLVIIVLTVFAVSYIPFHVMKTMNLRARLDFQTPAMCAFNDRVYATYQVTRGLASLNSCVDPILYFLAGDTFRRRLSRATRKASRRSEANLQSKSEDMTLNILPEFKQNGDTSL
Chain of P2Y purinoceptor 12 (Homo sapiens) (Q9H244 whole entry): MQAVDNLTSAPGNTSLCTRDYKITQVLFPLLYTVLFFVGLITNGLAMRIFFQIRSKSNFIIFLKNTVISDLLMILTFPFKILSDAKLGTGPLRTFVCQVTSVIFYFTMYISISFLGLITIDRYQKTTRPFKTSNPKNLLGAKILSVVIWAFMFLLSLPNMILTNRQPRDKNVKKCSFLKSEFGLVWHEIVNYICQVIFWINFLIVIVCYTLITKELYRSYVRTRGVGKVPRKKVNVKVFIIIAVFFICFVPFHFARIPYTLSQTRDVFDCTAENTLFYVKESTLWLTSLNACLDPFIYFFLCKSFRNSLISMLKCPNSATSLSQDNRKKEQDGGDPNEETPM
T1 sequence (P41231 whole entry): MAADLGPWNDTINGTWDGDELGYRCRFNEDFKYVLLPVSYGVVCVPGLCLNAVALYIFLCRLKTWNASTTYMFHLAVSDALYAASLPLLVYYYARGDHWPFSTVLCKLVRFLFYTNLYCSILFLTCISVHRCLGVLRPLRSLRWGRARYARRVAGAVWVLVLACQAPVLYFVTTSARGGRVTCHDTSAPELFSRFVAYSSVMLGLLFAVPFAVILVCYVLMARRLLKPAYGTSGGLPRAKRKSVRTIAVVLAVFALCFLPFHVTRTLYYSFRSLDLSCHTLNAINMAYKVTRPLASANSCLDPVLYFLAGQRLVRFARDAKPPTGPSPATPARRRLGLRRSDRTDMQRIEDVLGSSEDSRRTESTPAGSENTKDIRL
Chain of P2Y purinoceptor 6 (Q15077 whole entry): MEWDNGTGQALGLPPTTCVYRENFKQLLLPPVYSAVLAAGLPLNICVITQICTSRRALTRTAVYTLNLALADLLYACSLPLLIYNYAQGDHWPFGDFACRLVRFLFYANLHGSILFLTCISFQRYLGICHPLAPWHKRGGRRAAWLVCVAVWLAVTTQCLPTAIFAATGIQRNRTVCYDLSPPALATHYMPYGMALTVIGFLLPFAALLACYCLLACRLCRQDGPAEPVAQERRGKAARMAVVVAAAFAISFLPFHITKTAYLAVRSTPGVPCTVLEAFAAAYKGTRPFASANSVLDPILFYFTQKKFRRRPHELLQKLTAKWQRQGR
Chain of P2Y purinoceptor 4 (Homo sapiens) (P51582 whole entry): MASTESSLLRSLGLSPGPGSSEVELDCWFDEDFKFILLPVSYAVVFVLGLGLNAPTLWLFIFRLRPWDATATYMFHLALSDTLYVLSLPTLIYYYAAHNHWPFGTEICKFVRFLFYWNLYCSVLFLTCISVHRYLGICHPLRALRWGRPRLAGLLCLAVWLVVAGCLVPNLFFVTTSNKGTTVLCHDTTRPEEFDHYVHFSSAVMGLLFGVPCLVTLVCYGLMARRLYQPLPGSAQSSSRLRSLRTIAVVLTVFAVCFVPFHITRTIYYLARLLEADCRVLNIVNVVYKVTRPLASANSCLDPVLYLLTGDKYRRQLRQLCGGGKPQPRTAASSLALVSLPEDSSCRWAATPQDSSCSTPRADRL

For `CCCCCCNC(=O)Nc1ncnc2c1ncn2[C@@H]1O[C@H](COP(=O)(O)O)C2OC(C#Cc3ccccc3)OC21` (single isomer, unassigned), the outcome in experiment [1], in experiment [2], in experiment [3] and in experiment [4] was inactive.

`O=C(Nc1ncnc2c1ncn2[C@@H]1O[C@H](COP(=O)(O)O)C2OC(Cc3ccccc3)OC21)NC1CCCC1` (single isomer, unassigned): the result in experiment [1], in experiment [2], in experiment [3] and in experiment [4] was inactive.

`O=C(Nc1ccccc1)Nc1ncnc2c1ncn2[C@@H]1O[C@H](COP(=O)(O)O)C2OC(/C=C/c3ccccc3)OC21` (single isomer, unassigned): the outcome in experiment [1], in experiment [2], in experiment [3] and in experiment [4] was inactive.

For `O=C(Nc1ccccc1)Nc1ncnc2c1ncn2[C@@H]1O[C@H](COP(=O)(O)O)C2OC(C#Cc3ccccc3)OC21` (single isomer, unassigned), the outcome in experiment [1], in experiment [2], in experiment [3] and in experiment [4] was inactive.

Take `CCNC(=O)Nc1ncnc2c1ncn2[C@@H]1O[C@H](COP(=O)(O)O)C2O[C@H](/C=C/c3ccccc3)OC21` (single isomer, unassigned): the outcome in experiment [1], in experiment [2], in experiment [3] and in experiment [4] was inactive.

Turning to `CCNC(=O)Nc1ncnc2c1ncn2[C@@H]1O[C@H](COP(=O)(O)O)[C@H]2OC(Cc3ccccc3)O[C@H]21` (stereo partly drawn), the result in experiment [1], in experiment [2], in experiment [3] and in experiment [4] was inactive.

`Nc1ncnc2c1ncn2[C@@H]1O[C@H](COP(=O)(O)O)[C@H]2OC(/C=C/c3ccccc3)O[C@H]21` (stereo partly drawn): the result in experiment [1], in experiment [2], in experiment [3] and in experiment [4] was inactive.

As for `CCNC(=O)Nc1ncnc2c1ncn2[C@@H]1O[C@H](COP(=O)(O)O)C2OC(/C=C/c3ccccc3)OC21` (single isomer, unassigned), the outcome in experiment [1], in experiment [2], in experiment [3] and in experiment [4] was inactive.

Consider `Nc1ccn([C@@H]2O[C@H](COP(=O)(O)OP(=O)(O)OP(=O)(O)OP(=O)(O)OC[C@@H]3O[C@H](n4ccc(=O)[nH]c4=O)[C@@H](O)[C@H]3O)[C@@H](O)[C@H]2O)c(=O)n1`, for which the result in experiment [5] was inactive. For the same molecule, the EC50 in experiment [6] is 44 nM. In addition, the Activity in experiment [1] and in experiment [3] was greater than 5% each time.

Regarding `O=C(Nc1ccccc1)Nc1ncnc2c1ncn2[C@@H]1O[C@H](COP(=O)(O)O)[C@H]2OC(Cc3ccccc3)O[C@H]21` (stereo partly drawn), the outcome in experiment [1], in experiment [2], in experiment [3] and in experiment [4] was inactive.

As for `Nc1ccn([C@@H]2O[C@H](COP(=O)(O)OP(=O)(O)OP(=O)(O)OP(=O)(O)OC[C@@H]3O[C@H](n4ccc(=O)[nH]c4=O)[C@@H](O)[C@H]3O)[C@H]3OC(Cc4ccccc4)O[C@H]32)c(=O)n1` (stereo partly drawn), the inhibition in experiment [5] worked out at 46%. For the same molecule, the concentration for a half-maximal effect (EC50) in experiment [6] was found to be 545 nM. Besides, the result in experiment [1] and in experiment [3] was inactive.

On to `CNc1ccccc1C(=O)O[C@H]1[C@@H](O)[C@H](COP(=O)(O)OP(=O)(O)OP(=O)(O)OP(=O)(O)OC[C@H]2O[C@@H](n3ccc(=O)[nH]c3=O)[C@H](O)[C@@H]2O)O[C@@H]1n1ccc(=O)[nH]c1=O`, for which the inhibition in experiment [5] came to 46%. Besides, in experiment [6], the EC50 is 130 nM. In experiment [1], the result was inactive. For the same molecule, the Activity in experiment [3] is greater than 5%.

Usually EC50 stands for the concentration at which the effect is half-maximal. A word on the inhibition: it is the change of the read-out against control, counted positive when it falls.
